In paper PMC10586084 (Journal of Enzyme Inhibition and Medicinal Chemistry, 2023):
Several values for one entry are separate records, joined by “and”; a condition that tells them apart may be missing. Identical values can stand only once.

Columns and labels:
hCA I = hCA I (Homo sapiens, UniProt P00915); assay: stopped-flow CO2 hydrase assay, hCA I; format: biochemical; details: stopped flow technique, mean from three assays
hCA II = hCA II (Homo sapiens, UniProt P00918); assay: stopped-flow CO2 hydrase assay, hCA II; format: biochemical; details: stopped flow technique, mean from three assays
hCA IV = hCA IV (Homo sapiens, UniProt P22748); assay: stopped-flow CO2 hydrase assay, hCA IV; format: biochemical; details: stopped flow technique, mean from three assays
hCA IV, sequence (P22748 19-284 limits assumed): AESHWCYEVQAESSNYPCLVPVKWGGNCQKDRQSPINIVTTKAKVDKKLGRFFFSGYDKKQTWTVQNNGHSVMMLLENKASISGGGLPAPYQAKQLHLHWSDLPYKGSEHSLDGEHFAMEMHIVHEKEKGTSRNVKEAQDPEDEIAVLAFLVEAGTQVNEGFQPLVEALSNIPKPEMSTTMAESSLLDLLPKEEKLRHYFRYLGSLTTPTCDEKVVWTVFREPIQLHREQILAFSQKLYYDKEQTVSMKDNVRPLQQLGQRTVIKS

hCA IX = hCA IX (Homo sapiens, UniProt Q16790); assay: biochemical; format: biochemical; details: for Ki: KI hCA IX, stopped flow technique, mean from three assays; for Selectivity index I/IX: ratio KI hCA I / KI hCA IX; for Selectivity index II/IX: ratio KI hCA II / KI hCA IX; for Selectivity index IV/IX: ratio KI hCA IV / KI hCA IX
hCA XII = hCA XII (Homo sapiens, UniProt O43570); assay: stopped-flow CO2 hydrase assay, hCA XII; format: biochemical; details: for Ki: KI hCA XII, stopped flow technique, mean from three assays; for Selectivity index I/XII: ratio KI hCA I / KI hCA XII; for Selectivity index II/XII: ratio KI hCA II / KI hCA XII; for Selectivity index IV/XII: ratio KI hCA IV / KI hCA XII
hCA XII, sequence (O43570 25-354): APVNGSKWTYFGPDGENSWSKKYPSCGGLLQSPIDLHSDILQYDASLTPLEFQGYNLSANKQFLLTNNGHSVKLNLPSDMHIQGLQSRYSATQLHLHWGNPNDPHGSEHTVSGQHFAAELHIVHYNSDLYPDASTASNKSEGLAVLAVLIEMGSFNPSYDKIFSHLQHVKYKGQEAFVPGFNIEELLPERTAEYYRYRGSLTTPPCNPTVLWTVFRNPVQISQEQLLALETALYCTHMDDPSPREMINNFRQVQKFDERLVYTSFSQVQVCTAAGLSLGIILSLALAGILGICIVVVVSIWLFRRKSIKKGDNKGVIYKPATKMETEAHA

[1] = cytotoxicity in resting peripheral blood lymphocytes; format: cell-based; details: human
[2] = test system: HuTuP192 primary glioblastoma cells; assay: cell proliferation analysis; format: cell-based, human; details: 72 h; for effect of combination on the effect of TMZ: compound 10 µM + TMZ 500 µM, HuTuP192
[3] = test system: HuTuP108 primary glioblastoma cells; assay: cell proliferation analysis; format: cell-based, human; details: 72 h; for effect of combination on the effect of TMZ: compound 10 µM + TMZ 500 µM
[4] = test system: HD-MB03 and DAOY medulloblastoma cell lines; assay: cell proliferation analysis; format: cell-based, human; details: compound 10 µM + cis-Pt 1.8 µM, 72 h, both MB cell lines
HD-MB03 cells = assay: apoptosis assay; format: cell-based, human; details: 72 h; for apoptotic cells in combination with cis-Pt: 10 µM + cis-Pt 1.8 µM, HD-MB03, vs single treatments; for induction of apoptosis (apoptotic cells): 10 µM alone, HD-MB03
How it was run: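 HD-MB03 medulloblastoma cells grown in RPMI 1640 with 10% FBS, 1% glutamine and 1% penicillin–streptomycin, kept at 2% O2/5% CO2. Seeded at 10 000 cells/well, treated after 24 h, exposed 72 h. Stained 15 min in the dark at room temperature with Annexin V–FITC (FL1, 525 nm/40) and PI (FL3, 620 nm/20). Whole population analysed by flow cytometry. Mean ± SE, three independent experiments.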

[5] = test system: HuTuP108 GBM primary cells; assay: apoptosis assay; format: cell-based, human; details: 72 h; for apoptotic cells in combination with TMZ: 10 µM + TMZ 500 µM, HuTuP108, vs single treatments; for induction of apoptosis: 10 µM alone, HuTuP108
How it was run: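 Patient-derived primary glioblastoma cells on fibronectin-coated plates in DMEM/F12 with 10% BIT9500, 20 ng/mL bFGF and 20 ng/mL EGF, held at 2% O2/5% CO2. Seeded at 10 000 cells/well, dosed 24 h later for 72 h. Annexin V–FITC/PI staining for 15 min in the dark at room temperature, then flow cytometry (FL1 525 nm/40, FL3 620 nm/20) on the whole population. Mean ± SE of three independent experiments.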

hCA I, sequence (P00915 whole entry): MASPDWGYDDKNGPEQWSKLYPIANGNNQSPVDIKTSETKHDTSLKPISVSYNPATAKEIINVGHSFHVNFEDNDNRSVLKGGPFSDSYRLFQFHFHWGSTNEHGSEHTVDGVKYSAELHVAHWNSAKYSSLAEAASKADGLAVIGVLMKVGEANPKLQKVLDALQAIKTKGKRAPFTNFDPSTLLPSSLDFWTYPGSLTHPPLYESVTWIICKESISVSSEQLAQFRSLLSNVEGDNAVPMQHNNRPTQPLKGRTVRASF

Row | SMILES | Ki (hCA I) | Ki (hCA II) | Ki (hCA IV) | Ki (hCA IX) | Selectivity index I/IX (hCA IX) | Selectivity index II/IX (hCA IX) | Selectivity index IV/IX (hCA IX) | Ki (hCA XII) | Selectivity index I/XII (hCA XII) | Selectivity index II/XII (hCA XII) | Selectivity index IV/XII (hCA XII) | GI50 at 72 h [1] | effect of combination on the effect of TMZ [2] | effect of combination on the effect of TMZ [3] | effect of combination on efficacy of CDDP in reducing cell viability [4] | apoptotic cells in combination with cis-Pt (HD-MB03 cells) | induction of apoptosis (apoptotic cells) (HD-MB03 cells) | apoptotic cells in combination with TMZ [5] | induction of apoptosis [5] | also measured
1 | COc1ccccc1-c1ccnc2nc(Nc3ccc(S(N)(=O)=O)cc3)nn12 [Compound 1y, 4-((7-(2-Methoxyphenyl)-[1,2,4]triazolo[1,5-a]pyrimidin-2-yl)amino)benzenesulfonamide] | 2.2 µM | 0.0729 µM | 6.32 µM | 0.011 µM | 200 | 6.6 | 575 | 0.0316 µM | 69.5 | 2.3 | 200 | > 10 µM | did not significantly improve the effect of TMZ | did not significantly improve the effect of TMZ |  |  |  |  |  | 
2 | Cn1nnc2c(C(N)=O)ncn2c1=O [TMZ, temozolomide, reference compound] |  |  |  |  |  |  |  |  |  |  |  |  |  |  |  |  |  |  |  | response of cells to TMZ ([3]; TMZ 500 µM): resistant
3 | COc1cccc(-c2ccnc3nc(Nc4ccc(S(N)(=O)=O)cc4)nn23)c1 [Compound 1x, 4-((7-(3-Methoxyphenyl)-[1,2,4]triazolo[1,5-a]pyrimidin-2-yl)amino)benzenesulfonamide] | 1.06 µM | 0.0338 µM | 0.559 µM | 0.0051 µM | 207 | 6.6 | 110 | 0.0125 µM | 84.5 | 2.7 | 44.8 | > 10 µM |  |  | significantly improved the efficacy of CDDP |  |  |  |  | decrease in viability ([2]; 10 µM, HuTuP192, hypoxic conditions): most potent
4 | NS(=O)(=O)c1ccc(Nc2nc3nccc(-c4c(F)ccc(F)c4F)n3n2)cc1 [Compound 1j, 4-((7-(2,3,6-Trifluorophenyl)-[1,2,4]triazolo[1,5-a]pyrimidin-2-yl)amino)benzenesulfonamide] | 0.496 µM | 0.0139 µM | 0.662 µM | 0.0086 µM | 57.7 | 1.6 | 77.0 | 0.0054 µM | 91.9 | 2.6 | 123 | > 10 µM | did not significantly improve the effect of TMZ | did not significantly improve the effect of TMZ | significantly improved the efficacy of CDDP | significant increase in the percentage of apoptotic cells | about 25% | significant increase in the percentage of apoptotic cells | ineffective | 
5 | NS(=O)(=O)c1ccc(Nc2nc3nccc(-c4ccccc4Cl)n3n2)cc1 [Compound 1m, 4-((7-(2-Chlorophenyl)-[1,2,4]triazolo[1,5-a]pyrimidin-2-yl)amino)benzenesulfonamide] | 9.15 µM | 0.155 µM | 6.48 µM | 0.0148 µM | 618 | 10 and 10.5 | 438 | 0.0169 µM | 541 | 9.2 | 384 | > 10 µM | did not significantly improve the effect of TMZ | did not significantly improve the effect of TMZ | significantly improved the efficacy of CDDP |  |  |  |  | 
6 | NS(=O)(=O)c1ccc(NC(=O)Nc2ccc(F)cc2)cc1 [SLC-0111, reference compound] |  |  |  |  |  |  |  |  |  |  |  | > 10 µM |  |  |  | did not cause any increase in cytotoxicity | did not significantly induce apoptosis | did not cause any increase in cytotoxicity | did not significantly induce apoptosis | 
